Compounds with a hit are over-represented: about 3.5% of the library has one in this group of screens.
Yeast life ext – compounds extending yeast replicative lifespan, primary screen, S. cerevisiae, OD615; S. cerevisiae growth with nicotinamide; deaD strain in restrictive glucose medium; hit rate 0.68% among 130,000; AID 775, 2007; inhibition of the nicotinamide effect, % at 10 µM;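 active = inhibition above a set limit, placed 3 SD over the median of all compounds, cut at about 26% in these data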
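Material: Modified budding yeast, DeaD strain | Medium: Restrictive glucose medium | Probe or stimulus: 1.5 mM nicotinamide | Dosing: Single dose 10 µM compound, 0.25% DMSO | Times: 48 h at 30 °C | Technique: OD615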
bCat nuc transl – modulators of beta-catenin nuclear translocation, primary screen, imaging, HeLa cells, immunofluorescence, high-content; nuclear translocation activity, % at 5 µM; hit rate 0.3% among 190,000; AID 1665, 2009;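 active = nuclear translocation activity above 50% at 5 µM, with a well cell count of 50 or more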;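 also: per-cell ratio of nuclear to cytoplasmic median beta-catenin stain intensity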
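Test system: HeLa cells, endogenous beta-catenin; Compound: single 5 µM dose plus 0.02–20 µM confirmation series; Times: compound exposure 24 h at 37°C; Signal: fluorescence imaging of beta-catenin antibody stain plus DAPI; Read-out: % activation, nuclear-to-cytoplasmic median beta-catenin signal ratio per cell.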
MT stabilize HCS – microtubule stabilizers in HeLa cells, primary screen, imaging, high-content imaging; HeLa tubulin immunostaining HCS, 24 h; share of cells brighter than vehicle mean+2SD; % tubulin-high responders, % at 10 µM; hit rate 0.83% among 200,000; AID 2205, 2009;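 active = plate Z-score above 3 for both tubulin-high and condensed-nucleus cell shares, with cell loss under 80%, at 10 µM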;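 also: anti alpha tubulin signal scored within the nucleus-defined area of each cell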
Efa HMGR inh – inhibitors of E. faecalis class II HMGR, primary screen, biochemical, Enterococcus faecalis; AID 1066, 2008; inhibition, % at 10 µM; HMG-CoA reductase (Enterococcus faecalis, mvaE); purified E. faecalis HMGR, NADPH absorbance 340 nm kinetic; hit rate 0.41% among 190,000;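 active = inhibition above a set limit, the median over all tested compounds plus 3 SD, cut at about 9.5% in these data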;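 also: enzyme runs in reverse so mevalonate oxidation gives rising NADPH absorbance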
RAM network inh – inhibitors of the yeast RAM network, primary screen, dse1pr::URA3 reporter, 5-FOA selection; S. cerevisiae dse1pr::URA3 reporter, 5-FOA growth OD615, 2 d; analog-sensitive cbk1-as2 kinase mutant strain; hit rate 1.8% among 190,000; inhibition, % at 50 µM;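 active = inhibition above a set limit, 3 SD over mean compound inhibition, cut at about 8.4% in these data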;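 also: inhibition rescues growth on 5-FOA so higher OD means more RAM inhibition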
BB579 growth dn – growth inhibitors of yeast BB579 in restrictive medium, primary screen, yeast lifespan-shortening project, S. cerevisiae. OD615, 48 h. inhibition, % at 10 µM. hit rate 0.51% among 140,000. AID 804, 2007;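 active = inhibition above a set limit, 3 SD over the mean compound inhibition, cut at about 44% in these data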
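System: DeaD yeast strain BB579; buffer or medium: CSMM-D dextrose restrictive medium; technique: OD at 615 nm; schedule: 4 h cell preincubation, 48 h compound exposure, 30 °C humidified; doses: single 10 µM dose; controls: amphotericin B 10 µg/mL, positive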
Large screens that a line does not name were inactive.

Cc1c(C(=O)OCC2CCCO2)[nH]c2c1C(=O)CC(c1ccco1)C2 (stereo not drawn)	bCat nuc transl 89, MT stabilize HCS 40
Cn1c(-c2ccc3c(c2)OCO3)cnc1NCc1ccccc1	MT stabilize HCS 20.5
O=C1Nc2ccccc2S/C1=C\C(=O)N1CCCC1	none (no result: Yeast life ext, BB579 growth dn)
C=CCn1c(O)c(C(CC)=NCCN2CCOCC2)c(=O)[nH]c1=O	Yeast life ext 37
Cc1sc(NC(=O)c2ccccc2)c(C(=O)c2ccccc2)c1C	RAM network inh 11
COc1ccc(CCN2C(=O)c3[nH]nc(-c4ccccc4O)c3C2c2cccc(Cl)c2)cc1 (stereo not drawn)	MT stabilize HCS 19.7
O=C(/C=C/c1ccco1)NC(=S)Nc1cccc(-c2nc3ccccc3s2)c1	MT stabilize HCS 38.5 (no result: Yeast life ext, bCat nuc transl, Efa HMGR inh, RAM network inh, BB579 growth dn)
COc1ccc(C2c3c(-c4ccccc4O)n[nH]c3C(=O)N2CCc2ccc(OC)c(OC)c2)cc1 (stereo not drawn)	RAM network inh 11.2 (no result: bCat nuc transl)
c1ccc(CSc2ncnc3c2cnn3Cc2ccccc2)cc1	none
CC1CCc2sc(NC(=O)C3CC(Cl)=CCC3C(=O)O)c(C#N)c2C1 (stereo not drawn)	none (no result: Yeast life ext, BB579 growth dn)
CN(C)S(=O)(=O)c1cccc(NC(=O)COC(=O)CCSc2ccc(Cl)cc2)c1	none
COc1ccc(CN(CCC(c2ccc(F)cc2)C2CCOC(C)(C)C2)C(=O)c2ccco2)cc1 (stereo not drawn)	RAM network inh 9.8
CCn1nc(C)c(C(=O)Nc2cc(Oc3ccc(Cl)cc3)cc([N+](=O)[O-])c2)c1C	MT stabilize HCS 29
O=C(NC(c1ccccc1)c1ccccc1)c1cccc(S(=O)(=O)NCc2ccccc2)c1	RAM network inh 8.6
CCCOc1ccc(NC(=O)C2CC(=O)N(C)C(=Nc3cccc(OC)c3)S2)cc1 (stereo not drawn)	none (no result: Yeast life ext, BB579 growth dn)
CCSc1nnc(NC(=O)c2cccc(S(=O)(=O)N(C)c3ccc(C)cc3)c2)s1	none
OCCCNc1nc(-c2ccc(Cl)cc2)nnc1-c1ccc(Br)cc1	none
NC(=O)[C@@H]1CCCN1Cc1nc(Cc2ccccc2Cl)no1	none (no result: Yeast life ext, BB579 growth dn)
CCOC(=O)c1sc(NC(=S)NC(=O)c2ccccc2)c(C(=O)OCC)c1C	none
O=C(NCc1ccccc1)C1=C[C@@H](c2ccccc2)C[C@@H](OCc2ccc(CO)cc2)O1	none (no result: Yeast life ext, BB579 growth dn)
COc1ccccc1C1CC(=O)NC(C)=C1C(=O)OCC1CCCO1 (stereo not drawn)	none
CC(Oc1ccc(Cl)cc1Cl)C(=O)NC1=NN(c2ccccc2)C(=O)C1 (stereo not drawn)	BB579 growth dn 98.5
CCOC(=O)c1[nH]c2c(c1C)C(=O)CC(c1ccc(OC)c(OC)c1)C2 (stereo not drawn)	none
COCCCn1c(=O)/c(=C\c2ccccc2OC(F)F)s/c1=C(/C#N)C(=O)N1CCOCC1	RAM network inh 9.1 (no result: Yeast life ext, BB579 growth dn)
CCOC(=O)C1Cc2cc3c(cc2C1=O)CC(C(=O)OCC)C3=O (stereo not drawn)	Yeast life ext 50.8
Cc1ccc(-c2nc3ccccc3o2)cc1NC(=S)NC(=O)/C=C/c1ccco1	none
CCOC(=O)c1c(C)nc2sc(C(=O)Nc3ccc(OC)cc3)c(N)c2c1-c1ccc(OC)cc1	MT stabilize HCS 24, RAM network inh 8.7
Cc1c(C(=O)OC2CCCC2)[nH]c2c1C(=O)CC(c1ccco1)C2 (stereo not drawn)	bCat nuc transl 132
Cc1cccc(NC(=O)N2CCCC2C(=O)Nc2ccccc2)c1 (stereo not drawn)	none (no result: Yeast life ext, BB579 growth dn)
CC(C)(C)c1oc(C(=O)O)cc1CN1CCOCC1	none (no result: Yeast life ext, MT stabilize HCS, Efa HMGR inh, RAM network inh, BB579 growth dn)
COCCCNc1c2c3c(cccc3[nH]c1=O)C(=O)c1ccccc1-2	Yeast life ext 34.7, MT stabilize HCS 14.7 (no result: bCat nuc transl)
CCOc1ccc(/C(C)=N/NC(=O)C(OC)c2ccccc2)cc1 (stereo not drawn)	MT stabilize HCS 10 (no result: Yeast life ext, BB579 growth dn)
CCOc1cc(/C=C(/C#N)c2nc3ccccc3[nH]2)ccc1OCc1ccc(C(=O)O)o1	RAM network inh 9.1
